Values after ≈ are worked out from the molar mass of the structure shown.
What was measured:
Assay type in all cases: functional
Mus musculus [1] = species: Mus musculus; experiment: In vitro efficacy on humoral immune response by Mishell-Dutton assay (MD).
Outline: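 Spleen lymphocytes from female OF1 mice (ca. 10 x 10^6) cultured 3 days with sheep erythrocytes (ca. 30 x 10^6) and test compound. Cells then plated on agar with fresh erythrocytes; plaques form by complement lysis. Read-out is the count of antibody-producing plaque-forming cells. Cyclosporin A run in parallel.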

Mus musculus [2] = species: Mus musculus; experiment: In vitro inhibition of interleukin-2 (IL-2) production induced by stimulating lymphocytes derived from mouse spleens with the […]; details: Spleen
Outline: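 Compounds added with concanavalin A to the primary culture; supernatants collected at 48 h. IL-2 content measured by growth of IL-2-dependent CTLL cells, read as tritiated thymidine incorporation after 48 h. IC50 determined, with cyclosporin A run in parallel.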

Mus musculus [3] = species: Mus musculus; experiment: In vitro efficacy to suppress lymphocyte proliferation as measured by the incorporation of a labeled precursor ([3H]- thymidine) into DNA in Mixed Lymphocyte reaction (MLR).
Outline: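 Cells from spleens of female CBA mice aged 8–10 weeks (ca. 5 x 10^5). Compounds made up at 20 mg/mL in 9:1 (v/v) ethanol/Tween 80, then diluted in saline before adding to medium. Four concentrations per compound across 1.8–1000 ng/mL, in triplicate cultures. IC50 is the calculated concentration giving 50% inhibition of proliferation. Cyclosporin A run in parallel as control.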

| Structure (SMILES) | IC50 (Mus musculus [1]) | IC50 (Mus musculus [2]) | IC50 (Mus musculus [3]) |
| --- | --- | --- | --- |
| C/C=C/C[C@@H](C)[C@@H](O)[C@H]1C(=O)N[C@@H](CC)C(=O)N(C)CC(=O)N(C)[C@@H](CC(C)C)C(=O)N[C@@H](C(C)C)C(=O)N(C)[C@@H](CC(C)C)C(=O)N[C@@H](C)C(=O)N[C@H](COCC(=O)OC(C)(C)C)C(=O)N(C)[C@@H](CC(C)C)C(=O)N(C)[C@@H](CC(C)C)C(=O)N(C)[C@@H](C(C)C)C(=O)N1C | 0.41 µg/mL (≈ 0.308 µM) | > 1 µg/mL | 0.24 µg/mL (≈ 0.18 µM) |
| C/C=C/C[C@@H](C)[C@@H](O)[C@H]1C(=O)N[C@@H](CC)C(=O)N(C)CC(=O)N(C)[C@@H](CC(C)C)C(=O)N[C@@H](C(C)C)C(=O)N(C)[C@@H](CC(C)C)C(=O)N[C@@H](C)C(=O)N[C@H](COC)C(=O)N(C)[C@@H](CC(C)C)C(=O)N(C)[C@@H](CC(C)C)C(=O)N(C)[C@@H](C(C)C)C(=O)N1C | < 0.01 µg/mL | 0.024 µg/mL (≈ 0.0195 µM) | < 0.008 µg/mL |
| C/C=C/C[C@@H](C)[C@@H](O)[C@H]1C(=O)N[C@@H](CC)C(=O)N(C)CC(=O)N(C)[C@@H](CC(C)C)C(=O)N[C@@H](C(C)C)C(=O)N(C)[C@@H](CC(C)C)C(=O)N[C@@H](C)C(=O)N[C@H](COCc2ccccc2)C(=O)N(C)[C@@H](CC(C)C)C(=O)N(C)[C@@H](CC(C)C)C(=O)N(C)[C@@H](C(C)C)C(=O)N1C | 0.46 µg/mL (≈ 0.351 µM) | 0.095 µg/mL (≈ 0.0726 µM) | 0.25 µg/mL (≈ 0.191 µM) |
| C/C=C/C[C@@H](C)[C@@H](O)[C@H]1C(=O)N[C@@H](CC)C(=O)N(C)CC(=O)N(C)[C@@H](CC(C)C)C(=O)N[C@@H](C(C)C)C(=O)N(C)[C@@H](CC(C)C)C(=O)N[C@@H](C)C(=O)N[C@H](COCCOCCO)C(=O)N(C)[C@@H](CC(C)C)C(=O)N(C)[C@@H](CC(C)C)C(=O)N(C)[C@@H](C(C)C)C(=O)N1C | 0.035 µg/mL (≈ 0.0268 µM) | 0.075 µg/mL (≈ 0.0574 µM) | 0.17 µg/mL (≈ 0.13 µM) |
| C/C=C/C[C@@H](C)[C@@H](O)[C@H]1C(=O)N[C@@H](CC)C(=O)N(C)CC(=O)N(C)[C@@H](CC(C)C)C(=O)N[C@@H](C(C)C)C(=O)N(C)[C@@H](CC(C)C)C(=O)N[C@@H](C)C(=O)N[C@H](CO)C(=O)N(C)[C@@H](CC(C)C)C(=O)N(C)[C@@H](CC(C)C)C(=O)N(C)[C@@H](C(C)C)C(=O)N1C | 0.026 µg/mL (≈ 0.0213 µM) | < 0.008 µg/mL | < 0.008 µg/mL |
| C/C=C/C[C@@H](C)[C@@H](O)[C@H]1C(=O)N[C@@H](CC)C(=O)N(C)CC(=O)N(C)[C@@H](CC(C)C)C(=O)N[C@@H](C(C)C)C(=O)N(C)[C@@H](CC(C)C)C(=O)N[C@@H](C)C(=O)N[C@H](COCC(C)CO)C(=O)N(C)[C@@H](CC(C)C)C(=O)N(C)[C@@H](CC(C)C)C(=O)N(C)[C@@H](C(C)C)C(=O)N1C (some centres undefined) | 0.024 µg/mL (≈ 0.0186 µM) | 0.017 µg/mL (≈ 0.0132 µM) | 0.013 µg/mL (≈ 0.0101 µM) |
| C/C=C/C[C@@H](C)[C@@H](O)[C@H]1C(=O)N[C@@H](CC)C(=O)N(C)CC(=O)N(C)[C@@H](CC(C)C)C(=O)N[C@@H](C(C)C)C(=O)N(C)[C@@H](CC(C)C)C(=O)N[C@@H](C)C(=O)N[C@H](COCC(N)=O)C(=O)N(C)[C@@H](CC(C)C)C(=O)N(C)[C@@H](CC(C)C)C(=O)N(C)[C@@H](C(C)C)C(=O)N1C | 0.063 µg/mL (≈ 0.0494 µM) | 0.07 µg/mL (≈ 0.0549 µM) | 0.064 µg/mL (≈ 0.0502 µM) |
| C/C=C/C[C@@H](C)[C@@H](O)[C@H]1C(=O)N[C@@H](CC)C(=O)N(C)CC(=O)N(C)[C@@H](CC(C)C)C(=O)N[C@@H](C(C)C)C(=O)N(C)[C@@H](CC(C)C)C(=O)N[C@@H](C)C(=O)N[C@H](COCCO)C(=O)N(C)[C@@H](CC(C)C)C(=O)N(C)[C@@H](CC(C)C)C(=O)N(C)[C@@H](C(C)C)C(=O)N1C [OXECLOSPORIN] | 0.018 µg/mL (≈ 0.0143 µM) | 0.006 µg/mL (≈ 0.00475 µM) | < 0.008 µg/mL |
